Test results: ChEMBL document CHEMBL4339229, “Chalcones and Chalcone-mimetic Derivatives as Notch Inhibitors in a Model of T-cell Acute Lymphoblastic Leukemia” (ACS Med Chem Lett, 2019)
Calls of active or inactive are those of the source.

Tests used:
[1] = target: Neurogenic locus notch homolog protein 1 (Homo sapiens) (UniProt P46531); test: Inhibition of NOTCH1 signalling in human KOPTK1 cells harboring activating Notch1 gene mutations assessed as reduction in N1Val protein expression at 2.5 uM incubated for 36 hrs by Western blot analysis; format: cell-based
Chain of Neurogenic locus notch homolog protein 1 (Homo sapiens) (P46531 whole entry, the tested form may be a part): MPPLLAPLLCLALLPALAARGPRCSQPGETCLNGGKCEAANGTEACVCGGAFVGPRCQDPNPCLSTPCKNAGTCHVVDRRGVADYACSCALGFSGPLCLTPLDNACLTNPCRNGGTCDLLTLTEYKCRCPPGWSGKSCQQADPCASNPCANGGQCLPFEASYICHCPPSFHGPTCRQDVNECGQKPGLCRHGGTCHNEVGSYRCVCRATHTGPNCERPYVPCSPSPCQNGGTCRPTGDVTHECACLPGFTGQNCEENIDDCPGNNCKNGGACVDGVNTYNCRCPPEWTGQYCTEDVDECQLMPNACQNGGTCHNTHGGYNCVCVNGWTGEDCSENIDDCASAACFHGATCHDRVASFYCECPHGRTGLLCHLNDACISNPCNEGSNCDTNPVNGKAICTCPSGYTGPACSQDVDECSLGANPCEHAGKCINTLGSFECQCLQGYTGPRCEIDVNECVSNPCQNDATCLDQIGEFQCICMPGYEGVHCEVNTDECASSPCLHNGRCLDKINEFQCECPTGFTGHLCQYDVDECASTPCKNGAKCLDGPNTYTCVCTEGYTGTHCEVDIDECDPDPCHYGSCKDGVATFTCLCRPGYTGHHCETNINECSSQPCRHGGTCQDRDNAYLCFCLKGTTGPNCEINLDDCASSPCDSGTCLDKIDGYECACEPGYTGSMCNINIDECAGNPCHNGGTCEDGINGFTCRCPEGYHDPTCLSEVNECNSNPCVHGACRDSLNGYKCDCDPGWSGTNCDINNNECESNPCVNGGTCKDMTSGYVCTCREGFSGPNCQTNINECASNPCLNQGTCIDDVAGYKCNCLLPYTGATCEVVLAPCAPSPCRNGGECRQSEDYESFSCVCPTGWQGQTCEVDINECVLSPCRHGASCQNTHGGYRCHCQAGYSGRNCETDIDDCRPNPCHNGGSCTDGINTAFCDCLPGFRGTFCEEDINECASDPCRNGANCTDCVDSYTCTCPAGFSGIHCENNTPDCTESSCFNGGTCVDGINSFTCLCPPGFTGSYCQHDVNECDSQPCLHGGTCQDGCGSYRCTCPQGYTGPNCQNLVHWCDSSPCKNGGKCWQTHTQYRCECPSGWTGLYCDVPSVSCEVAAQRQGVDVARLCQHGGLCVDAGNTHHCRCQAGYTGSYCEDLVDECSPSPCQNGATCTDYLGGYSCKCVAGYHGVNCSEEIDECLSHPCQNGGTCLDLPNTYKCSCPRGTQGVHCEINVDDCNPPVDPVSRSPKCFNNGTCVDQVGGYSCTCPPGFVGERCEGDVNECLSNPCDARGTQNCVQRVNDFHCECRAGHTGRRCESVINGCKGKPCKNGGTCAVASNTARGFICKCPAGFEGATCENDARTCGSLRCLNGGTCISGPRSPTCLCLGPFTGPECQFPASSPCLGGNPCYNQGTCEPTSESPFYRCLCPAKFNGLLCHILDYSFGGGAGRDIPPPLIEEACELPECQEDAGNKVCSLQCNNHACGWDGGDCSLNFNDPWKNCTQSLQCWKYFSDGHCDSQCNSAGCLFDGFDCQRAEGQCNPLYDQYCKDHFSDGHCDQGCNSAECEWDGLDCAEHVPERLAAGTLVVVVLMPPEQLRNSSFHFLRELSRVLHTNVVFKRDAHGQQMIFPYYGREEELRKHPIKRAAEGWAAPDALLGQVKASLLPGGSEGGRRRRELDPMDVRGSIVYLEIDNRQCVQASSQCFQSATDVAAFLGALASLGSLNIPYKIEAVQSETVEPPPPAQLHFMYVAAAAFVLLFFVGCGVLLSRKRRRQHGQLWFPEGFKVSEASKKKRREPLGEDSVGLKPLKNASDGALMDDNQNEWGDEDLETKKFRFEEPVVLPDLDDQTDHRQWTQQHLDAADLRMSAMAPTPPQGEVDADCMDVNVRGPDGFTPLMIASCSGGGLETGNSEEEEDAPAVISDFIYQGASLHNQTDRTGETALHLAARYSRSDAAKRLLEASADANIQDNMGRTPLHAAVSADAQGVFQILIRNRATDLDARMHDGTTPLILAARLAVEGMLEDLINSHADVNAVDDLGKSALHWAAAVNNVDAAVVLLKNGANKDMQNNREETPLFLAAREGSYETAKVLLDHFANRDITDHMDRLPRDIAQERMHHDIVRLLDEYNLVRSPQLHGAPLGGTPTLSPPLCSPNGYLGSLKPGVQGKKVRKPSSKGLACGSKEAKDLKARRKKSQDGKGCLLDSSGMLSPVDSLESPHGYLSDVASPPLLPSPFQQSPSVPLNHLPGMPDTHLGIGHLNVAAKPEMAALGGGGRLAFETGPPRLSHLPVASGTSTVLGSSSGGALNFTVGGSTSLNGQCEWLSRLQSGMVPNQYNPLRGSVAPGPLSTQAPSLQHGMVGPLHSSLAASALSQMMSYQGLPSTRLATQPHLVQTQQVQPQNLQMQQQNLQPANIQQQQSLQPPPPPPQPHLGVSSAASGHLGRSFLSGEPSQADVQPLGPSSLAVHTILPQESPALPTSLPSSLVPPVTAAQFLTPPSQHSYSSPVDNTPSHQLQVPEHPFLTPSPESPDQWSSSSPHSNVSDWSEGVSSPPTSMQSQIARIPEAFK
Method in brief: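 KOPTK1 cells exposed 36 h to 2.5 μM compound or DMSO; endogenous activated Notch1 intracellular domain (N1Val) detected by Western blot with β-actin loading control; relative levels quantified by optical densitometry versus DMSO.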

KOPTK1 [2] = test: Antiproliferative activity against human KOPTK1 cells harboring activating Notch1 gene mutations assessed as reduction in cell viability at 2.5 uM incubated for 36 hrs by MTS assay; format: functional
Method in brief: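 Single-point MTS viability screen in KOPTK1 T-ALL cells: 2.5 μM compound or DMSO vehicle for 36 h; viability expressed relative to DMSO; 30% viability decrease used as screening threshold; two independent experiments in triplicate, mean ± SEM.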

[3] = target: Neurogenic locus notch homolog protein 1 (Homo sapiens) (UniProt P46531); test: Inhibition of NOTCH1 signalling in human KOPTK1 cells harboring activating Notch1 gene mutations assessed as reduction in DELTEX1 mRNA expression at 2.5 uM incubated for 36 hrs by RT-PCR analysis; format: cell-based
Method in brief: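 DELTEX1 (DTX1) relative gene expression measured in KOPTK1 cells after 36 h with 2.5 μM compound or DMSO vehicle; three independent experiments in triplicate, mean ± SEM.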

KOPTK1 [4] = test: Antiproliferative activity against human KOPTK1 cells harboring activating Notch1 gene mutations assessed as reduction in cell viability incubated for 36 hrs by MTS assay; format: functional, cell-based; conditions: KOPTK1, 36 h
Method in brief: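 Dose–response MTS proliferation assay in KOPTK1 cells at 0, 0.5, 1, 2.5, 5, 10, 20 and 50 μM for 36 h; IC50 taken as half-maximal growth-inhibitory concentration; three independent experiments in triplicate, mean ± SD.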

KOPTK1 [5] = test: Induction of cell death in human KOPTK1 cells harboring activating Notch1 gene mutations assessed as increase in cleaved PARP protein expression at 2.5 uM incubated for 36 hrs by Western blot analysis; format: functional, cell-based
Method in brief: (§1)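 Western blot of KOPTK1 lysates probed for p27kip, full-length and cleaved PARP, β-actin as loading control.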

KOPTK1 [6] = test: Induction of cell death in human KOPTK1 cells harboring activating Notch1 gene mutations assessed as increase in p27kip protein expression at 2.5 uM incubated for 36 hrs by Western blot analysis; format: functional, cell-based; method in brief: as §1
HaCaT = test: Antiproliferative activity against immortalized human HaCaT cells assessed as reduction in cell viability at 2.5 uM incubated for 36 hrs by MTS assay; format: functional, cell-based
Jurkat = test: Antiproliferative activity against human Jurkat cells assessed as reduction in cell viability at 2.5 uM incubated for 36 hrs by MTS assay; format: functional, cell-based

Row | SMILES | inhibition [1] | Activity (KOPTK1 [2]) | inhibition [3] | IC50 (KOPTK1 [4]) [µM] | Activity (KOPTK1 [5]) | Activity (KOPTK1 [6]) | Activity (HaCaT) | Activity (Jurkat)
1 | COc1ccc(C(=O)/C=C/c2ccc(O)cc2)c(O)c1 | Active | >=30% | Active | 1.91 | – | – | – | –
2 | COc1ccc2c(c1)CCC(C(=O)c1ccc(OC)cc1OC)C2 (racemic) | Active | >=30% | Active | 1.37 | Active | inactive | Active | Active
3 | COc1ccc(C(=O)C2CCc3cc(O)ccc3C2)c(O)c1 (racemic) | Active | >=30% | Active | 2.46 | inactive | Active | – | –
4 | COc1ccc2c(c1)CC(C(=O)c1ccc(OC)cc1OC)CC2 (racemic) | Active | >=30% | Active | 0.72 | Active | inactive | Active | Active
5 | Cc1ccc(C(=O)/C=C/c2ccc(O)cc2)cc1 | Active | >=30% | Active | 3.83 | inactive | Active | – | –
6 | COc1ccc(C(=O)/C=C/c2ccc(O)c(C)c2)c(O)c1 | Active | >=30% | Active | – | Active | Active | – | –
